In brackets after ≈: the same amount, converted by molar mass.
Legend:
Format in all cases: functional
[1] = tested on: Staphylococcus epidermidis; experiment: Antibacterial activity against Staphylococcus epidermidis RP62A by broth microdilution method
Method in brief: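 MIC against S. epidermidis RP62A by CLSI broth microdilution run in tubes (tube-dilution).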

[2] = tested on: Staphylococcus epidermidis; experiment: Antibacterial activity against Staphylococcus epidermidis RP62A assessed as colony number after 24 hrs microdilution agar plate method
Method in brief: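 MBC: 100 μl from each tube without visible growth in the MIC assay subcultured onto compound-free Mueller-Hinton agar, 37 °C for 24 h. Endpoint is the lowest concentration giving subcultures with no more than five colonies per plate.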

[3] = tested on: Staphylococcus epidermidis; experiment: Antibacterial activity against Staphylococcus epidermidis RP62A 6 hrs biofilm after 16 hrs by microtiter plate method
Method in brief: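 S. epidermidis RP62A overnight culture diluted 1:10 in TSB (OD600 0.6–0.8), then 1:200 in MH; inoculated into 96-well polystyrene wells, 37 °C for 6 h to form young biofilm. Wells washed four times with sterile PBS, fresh TSB with compound at various concentrations added, further 37 °C for 16 h.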

MIC [1]	Structure (SMILES)	MBC [2]	Activity [3]
50 µM (≈ 24.3 µg/mL)	CCc1ccccc1/N=C1\S/C(=C\c2cccc(OCC(=O)O)c2)C(=O)N1c1ccccc1CC	100 µM	100 µM
> 200 µM	Cc1ccccc1/N=C1\S/C(=C\c2ccc(OCC(=O)O)cc2)C(=O)N1c1ccccc1C	> 200 µM	>200 µM
50 µM (≈ 25.8 µg/mL)	CCc1ccccc1/N=C1\S/C(=C\c2ccc(OCC(=O)O)c(OC)c2)C(=O)N1c1ccccc1CC	100 µM	100 µM
12.5 µM (≈ 6.18 µg/mL)	Cc1ccccc1/N=C1\S/C(=C\c2ccc(-c3cccc(C(=O)O)c3)o2)C(=O)N1c1ccccc1C	25 µM	25 µM
50 µM (≈ 24.3 µg/mL)	CCc1ccccc1/N=C1\S/C(=C\c2ccc(OCC(=O)O)cc2)C(=O)N1c1ccccc1CC	100 µM	100 µM
> 200 µM	CCc1ccccc1/N=C1\S/C(=C\c2cccc(OCC(=O)OC)c2)C(=O)N1c1ccccc1CC	> 200 µM	>200 µM
> 200 µM	CCc1ccccc1/N=C1\S/C(=C\c2ccc(O)cc2)C(=O)N1c1ccccc1CC	> 200 µM	>200 µM
> 200 µM	CCc1ccccc1/N=C1\S/C(=C\c2ccc(OCC(=O)OC)cc2)C(=O)N1c1ccccc1CC	> 200 µM	>200 µM
> 200 µM	COC(=O)c1cccc(-c2ccc(/C=C3\S/C(=N\c4ccc(C)cc4)N(c4ccc(C)cc4)C3=O)o2)c1	> 200 µM	>200 µM
> 200 µM	COC(=O)COc1ccc(/C=C2\S/C(=N\c3ccccc3C)N(c3ccccc3C)C2=O)cc1	> 200 µM	>200 µM
> 200 µM	COC(=O)c1cccc(-c2ccc(/C=C3\S/C(=N\c4ccc(OC)cc4)N(c4ccc(OC)cc4)C3=O)o2)c1	> 200 µM	>200 µM

Second part, the compound before the results:

Structure (SMILES)	MIC [1]	MBC [2]	Activity [3]
Cc1ccccc1/N=C1\S/C(=C\c2ccc(O)cc2)C(=O)N1c1ccccc1C	> 200 µM	> 200 µM	>200 µM
COc1cc(/C=C2\S/C(=N\c3ccccc3)N(c3ccccc3)C2=O)ccc1O	> 200 µM	> 200 µM	>200 µM
COc1ccc(/N=C2\S/C(=C\c3ccc(-c4cccc(C(=O)O)c4)o3)C(=O)N2c2ccc(OC)cc2)cc1	6.25 µM (≈ 3.29 µg/mL)	25 µM	6.25 µM
CCc1ccccc1/N=C1\S/C(=C\c2ccc(-c3cccc(C(=O)OC)c3)o2)C(=O)N1c1ccccc1CC	> 200 µM	> 200 µM	>200 µM
CN(C)c1ccc(/C=C2\S/C(=N\c3ccccc3)N(c3ccccc3)C2=O)cc1	> 200 µM	> 200 µM	>200 µM
CCc1ccccc1/N=C1\S/C(=C\c2cccc(O)c2)C(=O)N1c1ccccc1CC	> 200 µM	> 200 µM	>200 µM
COc1cc(/C=C2\S/C(=N\c3ccccc3C)N(c3ccccc3C)C2=O)ccc1OCC(=O)O	> 200 µM	> 200 µM	>200 µM
COC(=O)COc1ccc(/C=C2\S/C(=N\c3ccccc3C)N(c3ccccc3C)C2=O)cc1OC	> 200 µM	> 200 µM	>200 µM
CCc1ccccc1/N=C1\S/C(=C\c2ccc(-c3cccc(C(=O)O)c3)o2)C(=O)N1c1ccccc1CC	12.5 µM (≈ 6.53 µg/mL)	25 µM	25 µM
Cc1ccc(/N=C2\S/C(=C\c3ccc(-c4cccc(C(=O)O)c4)o3)C(=O)N2c2ccc(C)cc2)cc1	6.25 µM (≈ 3.09 µg/mL)	25 µM	12.5 µM
COC(=O)COc1ccc(/C=C2\S/C(=N\c3ccccc3)N(c3ccccc3)C2=O)cc1OC	> 200 µM	> 200 µM	>200 µM
COc1cc(/C=C2\S/C(=N\c3ccccc3)N(c3ccccc3)C2=O)ccc1OCC(=O)O	> 200 µM	> 200 µM	>200 µM
COC(=O)c1cccc(-c2ccc(/C=C3\S/C(=N\c4ccccc4C)N(c4ccccc4C)C3=O)o2)c1	> 200 µM	> 200 µM	>200 µM
COc1cc(/C=C2\S/C(=N\c3ccccc3C)N(c3ccccc3C)C2=O)ccc1O	> 200 µM	> 200 µM	>200 µM
